DDE Tn7 FP inh: inhibitors of Tn7 peptide binding to fibrin DD(E), primary screen, biochemical, fluorescence polarization, human fibrin, Tn7 probe. AID 720508, 2013. FP displacement of FITC-Tn7 peptide from fibrin DD(E); 0% = median of compound wells per plate. Fibrinogen beta chain (Homo sapiens), P02675. inhibition, % at 8.3 µM. 370,000 compounds, 0.13% hits;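 active = inhibition above the mean of compounds falling within the control limits plus 3 SD of them, cut at about 14% in these data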
Target sequence (P02675 whole entry, looked up): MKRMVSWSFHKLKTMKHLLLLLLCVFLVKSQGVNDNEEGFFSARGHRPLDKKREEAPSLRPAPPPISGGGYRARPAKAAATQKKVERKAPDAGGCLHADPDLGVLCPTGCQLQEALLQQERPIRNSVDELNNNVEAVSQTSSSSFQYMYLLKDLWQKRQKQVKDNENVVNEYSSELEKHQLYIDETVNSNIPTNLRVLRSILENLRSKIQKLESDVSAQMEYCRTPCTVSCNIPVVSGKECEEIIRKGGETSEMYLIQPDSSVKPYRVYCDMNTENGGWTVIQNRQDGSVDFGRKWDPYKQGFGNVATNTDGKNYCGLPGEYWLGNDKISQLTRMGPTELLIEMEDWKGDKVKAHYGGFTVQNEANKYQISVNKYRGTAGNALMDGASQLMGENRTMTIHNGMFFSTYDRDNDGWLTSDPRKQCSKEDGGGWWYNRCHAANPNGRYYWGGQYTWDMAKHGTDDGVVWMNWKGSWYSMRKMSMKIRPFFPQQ
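assay system = human clot-derived fibrin DD(E) complex | quantity = Fibrin-DD(E) at 2 µM final | timing = 10 min preincubation, 3 h with tracer, room temperature | signal = fluorescence polarization | measure = percent inhibition | benchmarks = high control wells with 10 µM unlabelled Aha-Tn7 peptide (full inhibition) | replicates = singlicate testing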
CAL PDZ FP-1: untagged CAL PDZ binding inhibitors, primary screen, biochemical, fluorescence polarization, HTS; purified CAL PDZ, TMR-peptide fluorescence polarization, 1 h; AID 602252, 2012; inhibition, % at 24.9 µM; Golgi-associated PDZ and coiled-coil motif-containing protein (Homo sapiens), Q9HD26; 300,000 compounds, 0.92% hits;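 active = mean inhibition of at least 30% with at least half of replicates also reaching 30%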
DDE Tn6 FP inh: inhibitors of Tn6 peptide binding to fibrin DD(E), primary screen, biochemical, fluorescence polarization, human fibrin, Tn6 probe | Fibrinogen beta chain (Homo sapiens), P02675 | Fibrin DD(E) TRITC-Tn6 fluorescence polarization displacement | inhibition, % at 8.3 µM | 370,000 compounds, 0.21% hits | AID 720509, 2013;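 active = inhibition above a per-campaign cutoff: mean of compounds within control limits plus 3 SD, cut at about 15% in these data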
CAL PDZ FP-2: CAL PDZ peptide-binding inhibitors, primary screen, biochemical, fluorescence polarization, Cer-tagged CAL PDZ, HTS. purified CAL PDZ, TMR-peptide fluorescence polarization, 1 h. inhibition, % at 20 µM. 330,000 compounds, 0.02% hits;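 active = highest replicate inhibition of at least 40%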
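Material – purified CerCALP PDZ construct · Detection – FP readout, S and P plane fluorescence · Measure – percent inhibition from loss of millipolarization · Controls – unlabelled peptide for full inhibition, DMSO wells as neutral · Probe or stimulus – TMR-labelled reporter peptide T*-PRC34 bound in PDZ groove · Times – 1 h at RT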
Arr AP2 block: inhibitors of beta-arrestin/AP2 binding, primary screen, biochemical, GPCR trafficking, flow cytometry; 340,000 compounds, 0.31% hits; inhibition, % at 10 µM; AID 504490, 2011; FITC-arrestin peptide / GST-AP2 beads; AP2 beta2 appendage carries R879A mutation;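 active = inhibition above a set limit, near 3 SD of compounds lacking own fluorescence, cut at about 54% in these data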
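system = GST-tagged AP2 beta2-adaptin appendage (R879A) on 4 µm glutathione beads | reagent = FITC-labelled arrestin peptide probe, 50 nM final | schedule = compound with beads 12 min RT, then probe 1 h RT | signal = HyperCyt-sampled flow cytometry, FL1 channel, ex 488/em 535 nm | read-out = percent response from loss of bead-bound FITC fluorescence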
Tn6 DDE ctr: DD(E)-Tn6 binding inhibition, counter-screen; shares compounds with DDE Tn6 FP inh; inhibition, % at 8.3 µM; 680 compounds, 2% hits; Fibrin DD(E), TRITC-Tn6 fluorescence polarization displacement; 0% = median of compound wells, not DMSO;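 active = inhibition above the mean of test compounds lying between the control limits plus 3 SD of those, cut at about 14% in these data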
DDE Tn6 confirm: inhibitors of Tn6 peptide binding to fibrin DD(E), confirmation, biochemical, fluorescence polarization, human fibrin, Tn6 probe; shares compounds with DDE Tn6 FP inh; FP displacement of TRITC-Tn6 peptide from DD(E); 0% = per-plate median of test wells; inhibition, % at 8.3 µM; 680 compounds, 10% hits; AID 720631, 2013;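 active = inhibition above the mean of compounds lying within the control limits plus 3 SD, cut at about 16% in these data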
Large screens that a line does not name were inactive (follow-up assays come after a bar, where shown). In the library only some 1.4% were active in any assay of this set; here they are far more common.

Cc1ccccc1Nc1ccc2nonc2c1[N+](=O)[O-]	none (no result: CAL PDZ FP-2)
COc1ccc(NC(=O)Cn2c(=O)cnc3ccccc32)cc1S(=O)(=O)N1CCCCC1	DDE Tn6 FP inh 27 | Tn6 DDE ctr inactive | DDE Tn6 confirm inactive
O=C(Nc1ccccc1C(F)(F)F)OCCCN1CCC2(CCC(c3ccccc3)CC2)C1=O (stereo not given)	none (no result: CAL PDZ FP-1, CAL PDZ FP-2, Arr AP2 block)
COc1cc(C(=O)NCC(=O)N/N=C/c2ccco2)cc(OC)c1OC	DDE Tn6 FP inh 27 | Tn6 DDE ctr inactive | DDE Tn6 confirm inactive
CCCC(=Nc1ccc(N)cc1)C1=C(O)C(C(=O)OC)C(C)(C)CC1=O (stereo not given)	DDE Tn6 FP inh 126 (no result: CAL PDZ FP-1) | Tn6 DDE ctr inactive | DDE Tn6 confirm 17
Cn1c(=O)c(=O)n(C)c2cc(S(=O)(=O)N3CCN(CCO)CC3)ccc21	none (no result: CAL PDZ FP-1, CAL PDZ FP-2, Arr AP2 block)
CC(C)CNC(=O)C1CSCCS(=O)(=O)N1Cc1ccccc1 (stereo not given)	none (no result: CAL PDZ FP-1, CAL PDZ FP-2, Arr AP2 block)
CN(CC#Cc1ccccc1)C(N)=NC(=O)/C=C/c1ccccc1	none (no result: CAL PDZ FP-1, CAL PDZ FP-2, Arr AP2 block)
CC(C)(C)C(=O)Nc1ccc(S(=O)(=O)N2CCC(c3nc4ccccc4[nH]3)CC2)cc1	DDE Tn6 FP inh 18 | Tn6 DDE ctr inactive | DDE Tn6 confirm inactive
O=C(CSc1ccc(-c2nc3ccccc3[nH]2)cn1)Nc1ccc(S(=O)(=O)N2CCCC2)cc1	DDE Tn6 FP inh 59 | Tn6 DDE ctr inactive | DDE Tn6 confirm inactive

Screening data from PubChem BioAssay.
